Laboratory results from ChEMBL document CHEMBL1123382, “Potential tumor- or organ-imaging agents. 27. Polyiodinated 1,3-disubstituted and 1,2,3-trisubstituted triacylglycerols” (J Med Chem, 1986).
“And” between values parts separate entries of the source, which are not always exact repeats. Equal entries are not always repeated.

Legend:
[1] = test system: Rattus norvegicus; assay: (§1) Biodistribution in Rat liver after 30 minutes of iv administration; per g of tissue; type: ADME, organism-based; conditions: in vivo, 0.5 h
How it was run: (§2)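 125I-labeled compound solubilized in normal saline with Tween-20 and given iv to rats, about 5-30 μCi (9-83 μg) per animal. Three to five rats per time point. Rats killed by exsanguination under ether anesthesia at 5 min, 30 min or 24 h. Organs minced, blotted free of blood and counted for radioiodine. Lines with "per g" are % administered dose per gram ± SEM.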

[2] = test system: Rattus norvegicus; assay: Biodistribution in Rat lung after 24 hours of iv administration; per g of tissue; type: ADME, organism-based; conditions: in vivo; how it was run: as §2
[3] = test system: Rattus norvegicus; assay: Biodistribution in Rat lung after 30 minutes of iv administration; per g of tissue; type: ADME, organism-based; conditions: in vivo, 0.5 h; how it was run: as §2
[4] = test system: Rattus norvegicus; assay: Biodistribution in Rat lung after 5 minutes of iv administration; per g of tissue; type: ADME, organism-based; conditions: in vivo; how it was run: as §2
[5] = test system: Rattus norvegicus; assay: Biodistribution in Rat blood after 24 hours of iv administration; per g of tissue; type: ADME, organism-based; conditions: in vivo; how it was run: as §2
[6] = test system: Rattus norvegicus; assay: Biodistribution in Rat blood after 5 minutes of iv administration; per g of tissue; type: ADME, organism-based; conditions: in vivo; how it was run: as §2
[7] = test system: Rattus norvegicus; assay: Biodistribution in Rat heart after 24 hours of iv administration; per g of tissue; type: ADME, organism-based; conditions: in vivo; how it was run: as §2
[8] = test system: Rattus norvegicus; assay: Biodistribution in Rat heart after 30 minutes of iv administration; per g of tissue; type: ADME, organism-based; conditions: in vivo, 0.5 h; how it was run: as §2
[9] = test system: Rattus norvegicus; assay: Biodistribution in Rat heart after 5 minutes of iv administration; per g of tissue; type: ADME, organism-based; conditions: in vivo; how it was run: as §2
[10] = test system: Rattus norvegicus; assay: Biodistribution in Rat liver after 24 hours of iv administration; per g of tissue; type: ADME, organism-based; conditions: in vivo; how it was run: as §2
[11] = test system: Rattus norvegicus; assay: as §1; type: ADME, organism-based; conditions: in vivo, 0.5 h; how it was run: as §2; remark: listed apart in the source
[12] = test system: Rattus norvegicus; assay: Compound was evaluated for the lipid soluble radioactivity extracted from rat plasma at 24 hr after intravenous administration.; type: functional
How it was run: (§3)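 Liver and plasma taken 0.5 or 24 h after iv dosing of 125I-labeled compound in rats (n = 3-5). Extracted by a modified Folch procedure; value is % lipid (CHCl3/MeOH)-extractable radioactivity ± SEM. Extracts run on TLC in hexane/ethyl acetate 5:2 against unlabeled standard, then 1-cm strips counted to give % parent compound.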

[13] = test system: Rattus norvegicus; assay: Compound was evaluated for the lipid soluble radioactivity extracted from rat liver at 0.5 hr after intravenous administration.; type: functional; how it was run: as §3
[14] = test system: Rattus norvegicus; assay: Compound was evaluated for the lipid soluble radioactivity extracted from rat liver at 24 hr after intravenous administration.; type: functional; how it was run: as §3
[15] = test system: Rattus norvegicus; assay: Compound was evaluated for the lipid soluble radioactivity extracted from rat plasma at 0.5 hr after intravenous administration.; type: functional; how it was run: as §3
[16] = test system: Rattus norvegicus; assay: Liver radioactivity after iv administration of compound (24 h) in rats; type: functional, organism-based
How it was run: (§4)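 Rats (3-5 per time point) dosed iv with about 5-30 μCi (9-83 μg) of 125I-labeled compound in saline containing Tween-20. Killed by exsanguination under ether at 5 min, 30 min or 24 h. Liver removed, minced, blotted and counted. Values are % administered dose per organ, based on each animal's actual liver weight, ± SEM.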

[17] = test system: Rattus norvegicus; assay: Liver radioactivity after iv administration of compound (30 min) in rats; type: functional, organism-based; how it was run: as §4
[18] = test system: Rattus norvegicus; assay: Liver radioactivity after iv administration of compound (5 min) in rats; type: functional, organism-based; how it was run: as §4
[19] = test system: Rattus norvegicus; assay: Compound (125I labeled) was evaluated for the total radioactivity in albumin 5 min after intravenous administration.; type: functional; design: concentration or dose not given beside the values
How it was run: (§5)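 Rat plasma taken 5 or 30 min after iv dosing of 125I-labeled compound (saline/Tween-20) and run on polyacrylamide gel electrophoresis. Gels sectioned and each section gamma-counted. Radioactivity in each band (stacking gel, lipoproteins, albumin, below-albumin) is given as % of total radioactivity applied to the gel.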

[20] = test system: Rattus norvegicus; assay: Evaluated for the total radioactivity in below albumin at 30 min after intravenous administration.; type: functional; how it was run: as §5
[21] = test system: Rattus norvegicus; assay: Compound (125I labeled) was evaluated for the total radioactivity in high-density lipoprotein 5 min after intravenous administration.; type: functional; how it was run: as §5
[22] = test system: Rattus norvegicus; assay: Compound (125I labeled) was evaluated for the total radioactivity in high-density lipoprotein, at 30 min after intravenous administration.; type: functional; how it was run: as §5
[23] = test system: Rattus norvegicus; assay: Compound (125I labeled) was evaluated for the total radioactivity in low-density lipoprotein, at 30 min after intravenous administration.; type: functional; how it was run: as §5
[24] = test system: Rattus norvegicus; assay: Compound (125I labeled) was evaluated for the total radioactivity in stacking gel 5 min after intravenous administration.; type: functional; how it was run: as §5
[25] = test system: Rattus norvegicus; assay: Compound (125I labeled) was evaluated for the total radioactivity in stacking gel at 30 min after intravenous administration.; type: functional; how it was run: as §5
[26] = test system: Rattus norvegicus; assay: Compound (125I labeled)was evaluated for the total radioactivity in low-density lipoprotein 5 min after intravenous administration.; type: functional; how it was run: as §5
[27] = test system: Rattus norvegicus; assay: Biodistribution in Rat liver after 5 minutes of iv administration; per g of tissue; type: ADME, organism-based; conditions: in vivo; how it was run: as §2
[28] = test system: Rattus norvegicus; assay: Biodistribution in Rat blood after 30 minutes of iv administration; per g of tissue; type: ADME, organism-based; conditions: in vivo, 0.5 h; how it was run: as §2
[29] = test system: Rattus norvegicus; assay: Compound (125I labeled) was evaluated for the total radioactivity in albumin at 30 min after intravenous administration.; type: functional; design: concentration or dose not given beside the values; how it was run: as §5
[30] = test system: Rattus norvegicus; assay: Compound (125I labeled) was evaluated for the total radioactivity in low-density lipoprotein 5 min after intravenous administration.; type: functional; design: concentration or dose not given beside the values; how it was run: as §5

Row | Biodistribution [1] [%] | Biodistribution [2] [%] | Biodistribution [3] [%] | Biodistribution [4] [%] | Biodistribution [5] [%] | Biodistribution [6] [%] | Biodistribution [7] [%] | Biodistribution [8] [%] | Biodistribution [9] [%] | Biodistribution [10] | Biodistribution [11] [%] | Compound | Extracted [12] [%] | Parent compound [12] [%] | Extracted [13] [%] | Parent compound [13] [%] | Extracted [14] [%] | Parent compound [14] [%] | Extracted [15] [%] | Parent compound [15] [%] | Radioactivity [16] | other results
1 | 7.62 | 0.13 | 0.73 | 1.13 | 0.12 | 4.75 | 0.05 | 0.32 | 0.64 | 0.11% and 1.39% | 7.62 | CCCCCCCCCCCCCCCC(=O)OC(COC(=O)Cc1c(I)cc(I)c(N)c1I)COC(=O)Cc1c(I)cc(I)c(N)c1I | 67 | 60.8 | 90.5 | 89.5 | 80.1 | 68.8 | 82.7 | 82.8 | 10.3 | Radioactivity [17]: 57.2; Radioactivity [18]: 38.8; Total radioactivity [19]: 4.5%; Total radioactivity [20]: 3.2% and 2.4%; Total radioactivity [21]: 34.7%; Total radioactivity [22]: 42%; Total radioactivity [23]: 35.1%; Total radioactivity [24]: 18.7%; Total radioactivity [25]: 16.6%; Total radioactivity [26]: 39%; Biodistribution [27]: 0.54% and 5.53%; Biodistribution [28]: 2.62%; Total radioactivity [29]: 3.9%
2 | 5.82 | 0.21 | 0.94 | 0.75 | 0.31 | 3.48 | 0.42 | 0.56 | 0.43 | 0.29% and 2.19% | 5.82 | CCCCCCCCCCCCCCCC(=O)OC(COC(=O)CCc1c(I)cc(I)c(N)c1I)COC(=O)CCc1c(I)cc(I)c(N)c1I | 63.7 | 80 | 86.2 | 94.2 | 83.1 | 88 | 62.9 | 90.6 | 14.7 | Radioactivity [17]: 38.4; Radioactivity [18]: 43.1; Total radioactivity [19]: 5%; Total radioactivity [20]: 0.2% and 1.2%; Total radioactivity [21]: 52.8%; Total radioactivity [22]: 36.3%; Total radioactivity [30]: 27.8%; Total radioactivity [23]: 40.6%; Total radioactivity [24]: 14.2%; Total radioactivity [25]: 19%; Biodistribution [27]: 0.5% and 6.19%; Biodistribution [28]: 4.25%; Total radioactivity [29]: 2.8%
